In publication PMC11109934 (RSC Medicinal Chemistry, 2024):

Columns and labels:
GL261-Luc cells = test: xCELLigence real time monitoring of cell proliferation, GL261-Luc; type: cell-based, mouse; conditions: for reduction of cell index: 72 hours
BxPC3 cells = test: xCELLigence real time monitoring of cell proliferation, BxPC3; type: cell-based, human
[1] = system: primary cultured mouse astrocytes; test: xCELLigence real time monitoring of cell proliferation, primary mouse astrocytes; type: cell-based; conditions: for reduction of cell index: primary cultured mouse astrocytes, after 72 hours
[2] = system: caspase 3/7 activation in BxPC3 cells; test: Caspase 3/7 assay, BxPC3; type: cell-based, human; conditions: 72 hours; for increase in caspase 3/7 activation (apoptosis): 256 μM
In short: (§1)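 BxPC3 (5 × 10^3/well) or GL261-Luc (3 × 10^3/well) cells in DMEM, 10% FBS, 1% pen-strep-glutamine. After 24 h, exposed to test compound for 72 h in medium with 0.1% DMSO final. CellEvent caspase-3/7 green reagent added for 1 h at 37 °C. Whole-well fluorescence imaged (Ex 488/Em 520). Cells then fixed (3.7% PFA), permeabilised (0.3% Triton X-100), BSA-blocked and stained with CellTag 700 (Ex 685/Em 720). Caspase signal normalised to cell number, then expressed as fold over control. At least 3 independent experiments, at least 4 replicates each.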

[3] = system: caspase 3/7 activation in GL261-Luc cells; test: Caspase 3/7 assay, GL261-Luc; type: cell-based, mouse; conditions: 72 hours; for increase in caspase 3/7 activation (apoptosis): 256 μM
In short: as §1

[4] = system: BxPC3 human pancreatic cancer cells; test: CyQUANT viability assay, BxPC3; type: cell-based; conditions: 72 hours, compared to the control
In short: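 BxPC3 cells (DMEM, 10% FBS, 1% pen-strep-glutamine; passages 10–20) were seeded at 5 × 10^3/well. After 24 h they were exposed to test compound for 72 h, with 0.1% DMSO final. Medium was removed, then CyQUANT Direct nucleic acid stain plus background suppressor in HBSS was added for 1 h at 37 °C. Whole-well fluorescence was laser-scanned (Ex 488/Em 520, 100 μm pixels) and normalised to control (100% viability). At least 3 independent experiments, at least 4 replicates each.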

[5] = BxPC3 cells, 128 μM, after 72 hours, compared to the control
[6] = 128 μM, normalised to cell number (CellTag 700)

Structure (SMILES): Oc1cccc2ccccc12 [1-naphthol, 1-Naphthol]
- time until cytotoxicity began (GL261-Luc cells; 128 μM): 28 h

Structure (SMILES): Oc1ccc2ccccc2c1 [2-naphthol]
- activity in real-time xCELLigence experiments (BxPC3 cells; 16 μM): notable activity
- time until cell index declined (BxPC3 cells; BxPC3 cells, 128 μM): 8 h
- ED50 (cell index) (BxPC3 cells; BxPC3 cells, 72-hour exposure time, xCELLigence): 21 µM
- fold greater cytotoxicity than 1-naphthol (BxPC3 cells; BxPC3 cells, real time xCELLigence monitoring): 4 fold
- time until cell index declined ([1]; primary cultured astrocytes, 128 μM): ≤ 4 h

Structure (SMILES): C[C@H](N)C(=O)OCc1ccccc1 [L-alanine benzyl ester]
- increase in caspase 3/7 activation (apoptosis) [2]: no significant increase
- reduction of cell index (BxPC3 cells; BxPC3 cells, 256 μM, 72 hours): no significant effect
- increase in caspase 3/7 activation (apoptosis) [3]: no significant increase
- reduction of viability (CyQUANT) ([4]; 256 μM): no significant effect
- reduction of cell index (GL261-Luc cells; 256 μM): no significant effect
- reduction of cell index ([1]; 256 μM): 11–17%

Structure (SMILES): CC(C)OC(=O)[C@H](C)N [L-alanine isopropyl ester]
- increase in caspase 3/7 activation (apoptosis) [2]: no significant increase
- reduction of cell index (BxPC3 cells; BxPC3 cells, 256 μM, 72 hours): no significant effect
- increase in caspase 3/7 activation (apoptosis) [3]: no significant increase
- reduction of viability (CyQUANT) ([4]; 256 μM): no significant effect
- reduction of cell index (GL261-Luc cells; 256 μM): no significant effect
- reduction of cell index ([1]; 256 μM): 11–17%

Structure (SMILES): Oc1ccccc1 [phenol]
- reduction of cell index (BxPC3 cells; [5]): no significant effect
- reduction of viability (CyQUANT) ([4]; 128 μM): no significant effect
- reduction of cell index (GL261-Luc cells; 128 μM): no significant effect
- reduction of cell index ([1]; 128 μM): 11–17%

Structure (SMILES): OCc1ccccc1O [salicyl alcohol]
- increase in caspase 3/7 activation [2, 6]: no effect
- reduction of cell index (BxPC3 cells; [5]): no significant effect
- increase in caspase 3/7 activation [3, 6]: no effect
- reduction of viability (CyQUANT) ([4]; 128 μM): no significant effect
- reduction of cell index (GL261-Luc cells; 128 μM): no significant effect
- reduction of cell index ([1]; 128 μM): 11–17%
